Screening results (PubChem BioAssay)
Dynein transport: inhibitors of GR-EGFP nuclear translocation, primary screen, dynein cargo transport inhibitor project, imaging, high-content, 3617.4 mouse cells. 220,000 tested, 0.47% active. test concentration mostly 20 µM; stimulated with dexamethasone, 1 µM; hits give low values. AID 1381, 2008. z-score, hits read low;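 active = plate z-score of nuclear minus cytoplasmic receptor signal below a set negative limit, without overly bright fluorescence or cell loss, cut at about -3.5 in these data, passing the limit was not always enough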;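 note: z-score of nuclear minus cytoplasmic ring GR-EGFP intensity difference per well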
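medium = tetracycline-free induction medium containing charcoal-stripped FBS | also added = 1.0 µM final dexamethasone stimulus | schedule = 48 h induction, 1 h compound, 30 min dex at 37 °C | technique = fixed, Hoechst-stained cells imaged at 10x for EGFP | measure = GR-EGFP nuclear translocation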
Hsp70 act: Hsp70 transcriptional activators, primary screen, cell-based, HeLa, Hsp70 promoter luciferase, luminescence, 10 µM; HeLa Hsp70 promoter luciferase reporter; scaled: vehicle 0, proteasome-inhibitor control 100%; activation, % at 10 µM; 200,000 tested, 0.04% active; AID 1203, 2008;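 active = activation above the mean across all tested compounds plus 3 SD, cutoff set per campaign, cut at about 5.5% in these data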
EP2 mod: EP2 receptor modulators, cAMP readout, primary screen, cell-based, HTRF cAMP, PGE2 stimulation; EP2-expressing cells, cAMP HTRF FRET, PGE2 co-stimulation; induction, % at 25 µM; 260,000 tested, 0.83% active; AID 940, 2007;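 active = compounds whose cAMP rise, as percent of the full-agonist control response, exceeds 60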;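 note: rat C6 glioma line stably carrying human EP2 under a CMV promoter; the protocol text gives 20 µM as final concentration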
Target sequence (P43116 whole entry, looked up): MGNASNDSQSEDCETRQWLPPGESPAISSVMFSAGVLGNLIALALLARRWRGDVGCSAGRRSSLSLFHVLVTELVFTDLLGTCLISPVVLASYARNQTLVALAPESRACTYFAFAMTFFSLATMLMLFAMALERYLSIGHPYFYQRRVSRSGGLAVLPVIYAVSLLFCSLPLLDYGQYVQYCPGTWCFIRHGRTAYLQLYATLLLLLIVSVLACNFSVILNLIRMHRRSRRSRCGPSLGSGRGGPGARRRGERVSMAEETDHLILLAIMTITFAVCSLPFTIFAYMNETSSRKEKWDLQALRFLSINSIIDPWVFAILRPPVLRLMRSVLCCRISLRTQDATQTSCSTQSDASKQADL
EP2 antag: human EP2 receptor antagonists, primary screen, TR-FRET cAMP, C6 glioma cells. inhibition, % at 25 µM. C6 glioma cells expressing human EP2; cells stimulated with saturating PGE2. 260,000 tested, 0.52% active. Prostaglandin E2 receptor EP2 subtype (Homo sapiens), P43116. AID 1422, 2008;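 active = percent inhibition above 40 after rounding to a whole number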;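 note: rat C6 glioma host cells with rolipram phosphodiesterase inhibitor present; the protocol text gives 20 µM as final concentration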
EP2 confirm: cAMP induction in EP2, EP4, beta2-AR and parental cells, confirmation, counter-screen for EP2 modulator project, cell-based, five parallel assays, C6 glioma, HEK293 | shares compounds with EP2 mod | cAMP HTRF induction; plus low (about EC15) PGE2 agonist | calls only at 20 µM (by protocol) | 1,300 tested, 47% active;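 active = cAMP induction above 50% in the main assay while under 30% in all four parallel counter assays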;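 note: rat C6 glioma cells stably expressing human EP2 receptor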
Hits are given with their value; - = inactive; . = not tested or not shown; + = active, no number; ! = not active in a repeat. Compounds with a hit are over-represented: about 1.7% of the library has one in this group of screens.

SMILES | Dynein transport | Hsp70 act | EP2 mod | EP2 antag | EP2 confirm
Cc1noc(C)c1C(=O)NCCN1CCC(O)(c2cccc(F)c2)CC1 | . | . | - | - | .
CC(C)O/C(=N\S(=O)(=O)c1ccc(Cl)cc1)c1ccccc1 | - | - | - | - | .
CCCCOc1ccccc1C1C(C(=O)OC)=C(C)N(C)C(C)=C1C(=O)OC | - | - | 94 | - | +
CCc1c(C)c(C#N)c2nc3ccccc3n2c1N(C)C | - | - | - | - | .
COc1cccc(C(=O)Nc2ccc(NC(C)=O)cc2)c1 | - | - | - | - | .
COC(=O)c1cc(-c2ccc3c(c2)OCO3)nc2ccccc12 | - | - | 68 | - | -
N#Cc1sc2nc(C3CC3)cc(-c3ccccc3)c2c1N | - | - | 83 | - | +
CC(C)NS(=O)(=O)c1ccc(OCC(=O)N2CCC(C(N)=O)CC2)cc1 | . | . | - | - | .
COc1cccc(CNC(=O)Cn2c(=O)n(C)c3ncccc32)c1 | . | . | - | . | .
OC(c1cc(C(F)(F)F)nc2c(C(F)(F)F)cccc12)C1CCCCN1 (configuration not stated) | . | . | - | - | .
O=C(O)c1cccc(N/N=C/c2ccc(-c3ccccc3)cc2)c1 | - | - | - | - | .
CCOP(=O)(OCC)c1nc(-c2cccc3ccccc23)oc1NCc1ccccc1 | - | - | 77 | - | +
O=C(OCc1ccc(Cl)cc1)c1ccccc1C(=O)c1ccccc1 | - | - | 70 | - | +
O=c1cc(N2CCCCC2)c(-c2ccccc2)nn1Cc1cccc(Cl)c1 | - | - | 81 | - | +
COP(=O)(OC)c1nc(-c2cccc3ccccc23)oc1NCCc1ccccc1 | - | - | - | - | .
CCOP(=O)(OCC)c1nc(/C=C/c2ccccc2)oc1NCc1ccccc1 | - | - | - | - | -
CCOC(=O)C1CCN(c2c(-c3ccccc3)c3cc(Cl)ccc3[nH]c2=O)CC1 | - | - | 80 | - | -
C=CCNC(=S)NNC(=O)C(CCC(C)C)CC(C)O (configuration not stated) | - | - | - | - | .
CC(C)(C)C(=O)/C(C#N)=C/c1cccs1 | - | . | - | - | .
C=CCSC1=N/C(=C\c2ccc3c(c2)OCO3)C(=O)S1 | - | - | - | - | .
Cc1ccc(-c2nc(P(=O)(c3ccccc3)c3ccccc3)c(N3CCOCC3)o2)cc1 | - | - | 65 | - | -
Cc1ccc2[nH]c(=O)c(CN(CC3CCCO3)C(=S)NCc3ccco3)cc2c1 (configuration not stated) | - | - | - | - | .
COCCCNC(=O)c1ccccc1Oc1ccccc1 | - | - | - | - | .
CCOc1ccc(-c2noc(-c3ccncc3)n2)cc1OCC | - | - | - | - | .
Cc1nn2c(N3CCN(C(=O)c4ccco4)CC3)cc(C(C)(C)C)nc2c1-c1ccccc1 | - | - | 78 | - | +
SMILES | Dynein transport | Hsp70 act | EP2 mod | EP2 antag | EP2 confirm
CC(C)c1ccc(OCC(=O)NC(=S)Nc2ccc3c4c(cccc24)CC3)cc1 | - | - | 66 | - | -
Cc1cc(NC(=O)c2cnn3c(C(F)F)cc(-c4ccccc4)nc23)no1 | - | - | - | - | .
O=C(c1ccc(Cl)nc1)c1cccs1 | - | . | - | - | .
O=c1[nH]c(N2CCN(Cc3ccncc3)CC2)nc2c1CCCC2 | . | . | - | . | .
CCC(C)N(C)C(=O)c1cc2ccccc2c(-c2ccccc2Cl)n1 (configuration not stated) | - | - | 70! | - | -
CCc1cc2cc(OC)c(OC)cc2nc1SCC(=O)Nc1nc2c(s1)CCCC2 | . | . | - | - | .
O=C1C(c2c(O)[nH]c3ccccc23)=Nc2ccccc21 | . | - | . | - | .
CNc1oc(-c2ccccc2)nc1C#N | - | - | - | - | .
Cc1cccc(C2(O)CCN(C(=O)c3c(-c4ccncc4)noc3C)CC2)c1 | . | . | - | - | .
O=c1c2cn[nH]c2nc(SCc2ccccc2F)n1-c1ccc(Br)cc1 | - | - | 83 | - | +
CCOP(=O)(OCC)c1nc(-c2cccc3ccccc23)oc1NCc1ccc(OC)cc1 | - | - | 71 | - | -
COc1ccc(-n2c(-c3cccc(OC)c3)nc(=S)c3c2CCCC3)cc1 | - | - | 77 | - | -
Cc1ccc(NC(=O)CSc2nc3ccccc3c(=O)n2C)cc1Cl | . | . | - | - | .
COc1ccc(CNc2c(-c3ccc(O)c(O)c3)nc3cnccn23)cc1 | . | . | - | - | .
N#CC1=C(N)OC2=C(CCc3ccccc32)C1c1ccccc1 (configuration not stated) | - | - | - | - | .
CCN1C(=O)/C(=C2/C=CC=CN2C)SC1=S | - | - | 75 | - | -
CCC(Sc1nc(-c2ccccc2)c(C#N)c(=O)[nH]1)C(=O)Nc1cc(C)on1 (configuration not stated) | - | - | 76 | 50 | -
CC1CCC(C(C)C)C(OC(=O)COC(=O)c2ccc(N)cc2)C1 (configuration not stated) | - | - | - | - | .
CC(C)Sc1cc(N2CCOCC2)nc(-c2ccc(Cl)cc2)n1 | - | - | 82 | - | -
CC(=O)Nc1cccc(C(=O)/C=C/c2ccc(/C=C/C(=O)c3cccc(NC(C)=O)c3)cc2)c1 | - | - | - | - | .
CSc1nc2sc3c(c2c2nnnn12)CC(C)(C)OC3 | - | - | . | . | .
Cc1cc(=S)c2ccccc2[nH]1 | - | . | - | - | .
Cc1ccc2cc(C(c3nnnn3C(C)(C)C)N3CCc4ccccc4C3)c(=O)[nH]c2c1 (configuration not stated) | . | . | - | - | .
CC(=O)N1Cc2ccccc2C(C)CC12CCCCC2 (configuration not stated) | - | - | 66 | - | +
c1ccc2c(c1)OCC(c1csc3ncnc(N4CCCCC4)c13)O2 (configuration not stated) | - | - | 84 | - | +
SMILES | Dynein transport | Hsp70 act | EP2 mod | EP2 antag | EP2 confirm
COc1ccc(Cn2c(-c3ccc(OC)cc3)nc3ccccc32)cc1 | - | - | 67 | . | -
S=c1nc[nH]c2c1[nH]c1ccccc12 | - | - | 83 | - | -
O=c1[nH]c(N/N=C/c2ccccc2)nc2ccccc12 | - | - | 69 | - | +
O=c1[nH]c2ccc(Br)cc2c(-c2ccccc2)c1N1CCOCC1 | - | - | 78 | . | -
Cc1ccc(-c2cc(N)c(=O)n(CC(=O)NC3CCCc4ccccc43)n2)s1 (configuration not stated) | . | . | - | - | .
CCOC(=O)C1=C(C)N(C)C(C)=C(C(=O)OCC)C1c1ccccc1 | - | - | 67 | - | +
O=c1cc(N2CCCCC2)c(-c2ccccc2)nn1Cc1ccccc1Cl | - | - | 70 | - | +
Cc1cc(C)n(-c2nc3ccccc3nc2Nc2ccc3[nH]c(=O)[nH]c3c2)n1 | - | - | 83 | - | -
CCc1ccc2[nH]c(=O)c(C(c3nnnn3CCc3ccccc3)N3CCCC(C)C3)cc2c1 (configuration not stated) | . | . | - | - | .
Cn1c(=O)c2c(ncn2CCSS(=O)(=O)O)n(C)c1=O | . | . | 61 | - | -
